Test results from ChEMBL document CHEMBL1124441, “Synthesis of congeners and prodrugs. 3. Water-soluble prodrugs of taxol with potent antitumor activity” (1989).

Legend:
Type in all cases: functional, Mus musculus
Settings in all cases: route intraperitoneal
B16 [1] = experiment: Percent of median lifetime of test animals divided by the median lifetime of control animals at a dose of 24.5 mg/kg intraperitoneally
Outline: (§1)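 B16 melanoma, 10^6 cells ip on day 0, ip treatment from day 1, Q01Dx09 (single dose daily for 9 days). %T/C is median lifetime of treated over untreated tumored controls, times 100. Early deaths are assessed on day 4 for toxicity. Cures are animals alive on the last test day.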

B16 [2] = experiment: Difference in body weight in grams between test and control animals at a dose of 6.13 mg/kg intraperitoneally
Outline: (§2)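 B16 melanoma, 10^6 cells ip on day 0, then ip dosing from day 1, once daily for 9 days (Q01Dx09). The value is the body-weight difference in grams, treated minus tumored control animals.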

B16 [3] = experiment: Antitumor activity in B16 Melanoma system animals is indicated by survivors on day 4 at a dose of 6.13 mg/kg intraperitoneally
Outline: (§3)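 B16 melanoma, 10^6 cells inoculated ip on day 0. Ip treatment started day 1, schedule Q01Dx09 (one dose daily for 9 days). The score is live animals on day 4 over total animals; early deaths are taken as drug toxicity.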

B16 [4] = experiment: Antitumor activity in B16 Melanoma system animals is indicated by survivors on day 4 at a dose of 49 mg/kg intraperitoneally; outline: as §3
B16 [5] = experiment: Antitumor activity in B16 Melanoma system animals is indicated by survivors on day 4 at a dose of 24.5 mg/kg intraperitoneally; outline: as §3
B16 [6] = experiment: Percent of median lifetime of test animals divided by the median lifetime of control animals at a dose of 12.25 mg/kg intraperitoneally; outline: as §1
B16 [7] = experiment: Difference in body weight in grams between test and control animals at a dose of 24.5 mg/kg intraperitoneally; outline: as §2
B16 [8] = experiment: Difference in body weight in grams between test and control animals at a dose of 12.25 mg/kg intraperitoneally; outline: as §2
B16 [9] = experiment: Percent of median lifetime of test animals divided by the median lifetime of control animals at a dose of 6.13 mg/kg intraperitoneally; outline: as §1
B16 [10] = experiment: Antitumor activity in B16 Melanoma system animals is indicated by survivors on day 4 at a dose of 12.25 mg/kg intraperitoneally; outline: as §3
B16 [11] = experiment: Difference in body weight in grams between test and control animals at a dose of 49 mg/kg intraperitoneally; outline: as §2
B16 [12] = experiment: Percent of median lifetime of test animals divided by the median lifetime of control animals at a dose of 49 mg/kg intraperitoneally; outline: as §1
B16 [13] = experiment: Antitumor activity in B16 Melanoma system animals is indicated by survivors on day 4 at a dose of 6.25 mg/kg intraperitoneally; outline: as §3
B16 [14] = experiment: Percent of median lifetime of test animals divided by the median lifetime of control animals at a dose of 25 mg/kg intraperitoneally
Outline: (§4)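 B16 melanoma inoculated ip (10⁶ cells) on day 0. Daily ip treatment for 9 days (Q01Dx09) begins day 1, dosed per injection in mg/kg. %T/C is the median lifespan of treated animals divided by that of tumored untreated controls, ×100. Cures are animals alive on the last test day. Toxic deaths are assessed on day 4.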

B16 [15] = experiment: Percent of median lifetime of test animals divided by the median lifetime of control animals at a dose of 12.5 mg/kg intraperitoneally; outline: as §4
B16 [16] = experiment: Antitumor activity in B16 Melanoma system animals is indicated by survivors on day 4 at a dose of 50 mg/kg intraperitoneally; outline: as §3
B16 [17] = experiment: Percent of median lifetime of test animals divided by the median lifetime of control animals at a dose of 6.25 mg/kg intraperitoneally; outline: as §4
B16 [18] = experiment: Antitumor activity in B16 Melanoma system animals is indicated by survivors on day 4 at a dose of 12.5 mg/kg intraperitoneally; outline: as §3
B16 [19] = experiment: Difference in body weight in grams between test and control animals at a dose of 50 mg/kg intraperitoneally
Outline: (§5)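 B16 melanoma system: 10⁶ tumor cells inoculated ip on day 0. Drug given ip once daily for 9 days (Q01Dx09) starting day 1, dose as mg/kg body weight per injection. Read-out is the body-weight difference in grams, treated minus control animals. Early deaths, taken as toxicity, are scored on day 4.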

B16 [20] = experiment: Difference in body weight in grams between test and control animals at a dose of 25 mg/kg intraperitoneally; outline: as §5
B16 [21] = experiment: Antitumor activity in B16 Melanoma system animals is indicated by survivors on day 4 at a dose of 25 mg/kg intraperitoneally; outline: as §3
B16 [22] = experiment: Difference in body weight in grams between test and control animals at a dose of 12.5 mg/kg intraperitoneally; outline: as §5
B16 [23] = experiment: Percent of median lifetime of test animals divided by the median lifetime of control animals at a dose of 50 mg/kg intraperitoneally; outline: as §4
B16 [24] = experiment: Difference in body weight in grams between test and control animals at a dose of 6.25 mg/kg intraperitoneally; outline: as §5

## CC(=O)OC1C(=O)[C@@]2(C)[C@H]([C@H](OC(=O)c3ccccc3)[C@]3(O)CC(OC(=O)C(OC(=O)CCCC(=O)[O-])C(NC(=O)c4ccccc4)c4ccccc4)C(C)=C1C3(C)C)[C@]1(OC(C)=O)CO[C@@H]1C[C@@H]2O.[Na+] (some centres undefined)
B16 [1]
  T/C: 225%
B16 [2]
  Weight difference: 0.4 g
B16 [3]
  Activity: 8
B16 [4]
  Activity: 7
B16 [5]
  Activity: 7
B16 [6]
  T/C: 192%
B16 [7]
  Weight difference: 1.5 g
B16 [8]
  Weight difference: 0.6 g
B16 [9]
  T/C: 159%
B16 [10]
  Activity: 8
B16 [11]
  Weight difference: 0.8 g
B16 [12]
  T/C: 339%

## CC(=O)OC1C(=O)[C@@]2(C)[C@H]([C@H](OC(=O)c3ccccc3)[C@]3(O)CC(OC(=O)C(OC(=O)CCC(=O)O)C(NC(=O)c4ccccc4)c4ccccc4)C(C)=C1C3(C)C)[C@]1(OC(C)=O)CO[C@@H]1C[C@@H]2O.CNC[C@H](O)[C@@H](O)[C@H](O)[C@H](O)CO (some centres undefined)
B16 [13]
  Activity: 10
B16 [14]
  T/C: 176%
B16 [15]
  T/C: 134%
B16 [16]
  Activity: 10
B16 [17]
  T/C: 125%
B16 [18]
  Activity: 10
B16 [19]
  Weight difference: -0.6 g
B16 [20]
  Weight difference: 0.3 g
B16 [21]
  Activity: 10
B16 [22]
  Weight difference: 0.3 g
B16 [23]
  T/C: 241%
B16 [24]
  Weight difference: -0.2 g
